ChEMBL document CHEMBL3763086, “Salicylanilide N-monosubstituted carbamates: Synthesis and in vitro antimicrobial activity” (2016)
≈ marks a conversion by molar mass, not a printed value.

How the values were obtained:
Format in all cases: functional
[1] = system: Staphylococcus epidermidis; test: Antibacterial activity against Staphylococcus epidermidis H 6966/08 after 48 hrs by microbroth dilution method; details: H 6966/08, 48 h
In short: (§1)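 Microbroth dilution modified per M07-A07 in Mueller-Hinton broth, pH 7.4 (±0.2). Inoculum in sterile water adjusted to 0.5 McFarland. MIC taken as growth reduction of at least 90% (IC90) versus control, read visually and at 540 nm after 24 and 48 h incubation in the dark.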

Trichosporon asahii [2] = test: Antifungal activity against Trichosporon asahii 1188 after 48 hrs by microbroth dilution method; details: Trichosporon asahii, 1188, 48 h
Candida tropicalis [3] = test: Antifungal activity against Candida tropicalis 156 after 48 hrs by microbroth dilution method; details: Candida tropicalis, 156, 48 h
Klebsiella pneumoniae [4] = test: Antibacterial activity against Klebsiella pneumoniae D 11750/08 after 48 hrs by microbroth dilution method; details: D 11750/08, 48 h; in short: as §1
Staphylococcus aureus [5] = test: Antibacterial activity against methicillin-resistant Staphylococcus aureus H 5996/08 after 24 hrs by microbroth dilution method; details: H 5996/08, 24 h
In short: (§2)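 Microdilution broth method modified after M07-A07 in Mueller-Hinton broth adjusted to pH 7.4 (±0.2). Inoculum prepared in sterile water to 0.5 McFarland (1.5 × 10^8 CFU/mL). MIC taken as growth reduction versus control (IC95 per table header), read visually and spectrophotometrically at 540 nm after 24 and 48 h incubation in the dark.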

[6] = system: Staphylococcus epidermidis; test: Antibacterial activity against Staphylococcus epidermidis H 6966/08 after 24 hrs by microbroth dilution method; details: H 6966/08, 24 h; in short: as §1
Klebsiella pneumoniae [7] = test: Antibacterial activity against ESBL-positive Klebsiella pneumoniae J 14368/08 after 48 hrs by microbroth dilution method; details: J 14368/08, 48 h; in short: as §1
Pichia kudriavzevii [8] = test: Antifungal activity against Candida krusei E28 after 24 hrs by microbroth dilution method; details: E28, 24 h
Enterococcus sp. [9] = test: Antibacterial activity against Enterococcus sp. J 14365/08 after 48 hrs by microbroth dilution method; details: J 14365/08, 48 h; in short: as §1
Lichtheimia corymbifera [10] = test: Antifungal activity against Absidia corymbifera 272 after 48 hrs by microbroth dilution method; details: Lichtheimia corymbifera, 272, 48 h
Candida albicans [11] = test: Antifungal activity against Candida albicans ATCC 44859 after 48 hrs by microbroth dilution method; details: ATCC 44859, 48 h
Escherichia coli [12] = test: Antibacterial activity against Escherichia coli CCM 4517 after 48 hrs by microbroth dilution method; details: CCM 4517, 48 h; in short: as §1
Candida tropicalis [13] = test: Antifungal activity against Candida tropicalis 156 after 24 hrs by microbroth dilution method; details: Candida tropicalis, 156, 24 h
Trichosporon asahii [14] = test: Antifungal activity against Trichosporon asahii 1188 after 24 hrs by microbroth dilution method; details: Trichosporon asahii, 1188, 24 h
Nakaseomyces glabratus [15] = test: Antifungal activity against Candida glabrata 20/I after 24 hrs by microbroth dilution method
Candida albicans [16] = test: Antifungal activity against Candida albicans ATCC 44859 after 24 hrs by microbroth dilution method; details: ATCC 44859, 24 h
[17] = system: Trichophyton mentagrophytes; test: Antifungal activity against Trichophyton mentagrophytes 445 after 72 hrs by microbroth dilution method; details: Trichophyton mentagrophytes, 445, 72 h
Klebsiella pneumoniae [18] = test: Antibacterial activity against Klebsiella pneumoniae D 11750/08 after 24 hrs by microbroth dilution method; details: D 11750/08, 24 h; in short: as §1
Nakaseomyces glabratus [19] = test: Antifungal activity against Candida glabrata 20/I after 48 hrs by microbroth dilution method
Lichtheimia corymbifera [20] = test: Antifungal activity against Absidia corymbifera 272 after 24 hrs by microbroth dilution method; details: Lichtheimia corymbifera, 272, 24 h
Staphylococcus aureus [21] = test: Antibacterial activity against Staphylococcus aureus CCM 4516/08 after 48 hrs by microbroth dilution method; details: CCM 4516/08, 48 h; in short: as §2
Klebsiella pneumoniae [22] = test: Antibacterial activity against ESBL-positive Klebsiella pneumoniae J 14368/08 after 24 hrs by microbroth dilution method; details: J 14368/08, 24 h; in short: as §1
Pichia kudriavzevii [23] = test: Antifungal activity against Candida krusei E28 after 48 hrs by microbroth dilution method; details: E28, 48 h
Staphylococcus aureus [24] = test: Antibacterial activity against methicillin-resistant Staphylococcus aureus H 5996/08 after 48 hrs by microbroth dilution method; details: H 5996/08, 48 h; in short: as §2
[25] = system: Trichophyton mentagrophytes; test: Antifungal activity against Trichophyton mentagrophytes 445 after 120 hrs by microbroth dilution method; details: Trichophyton mentagrophytes, 445, 120 h
Staphylococcus aureus [26] = test: Antibacterial activity against Staphylococcus aureus CCM 4516/08 after 24 hrs by microbroth dilution method; details: CCM 4516/08, 24 h; in short: as §1
Enterococcus sp. [27] = test: Antibacterial activity against Enterococcus sp. J 14365/08 after 24 hrs by microbroth dilution method; details: J 14365/08, 24 h; in short: as §1
Escherichia coli [28] = test: Antibacterial activity against Escherichia coli CCM 4517 after 24 hrs by microbroth dilution method; details: CCM 4517, 24 h; in short: as §1

Structure (SMILES) | MIC [1] [µM] | MIC (Trichosporon asahii [2]) [µM] | MIC (Candida tropicalis [3]) [µM] | MIC (Klebsiella pneumoniae [4]) [µM] | MIC (Staphylococcus aureus [5]) [µM] | MIC [6] [µM] | MIC (Klebsiella pneumoniae [7]) [µM] | MIC (Pichia kudriavzevii [8]) [µM] | MIC (Enterococcus sp. [9]) [µM] | MIC (Lichtheimia corymbifera [10]) [µM] | MIC (Candida albicans [11]) [µM] | MIC (Escherichia coli [12]) [µM] | MIC (Candida tropicalis [13]) [µM] | MIC (Trichosporon asahii [14]) [µM] | MIC (Nakaseomyces glabratus [15]) [µM] | MIC (Candida albicans [16]) [µM] | MIC [17] [µM] | MIC (Klebsiella pneumoniae [18]) [µM] | MIC (Nakaseomyces glabratus [19]) [µM] | MIC (Lichtheimia corymbifera [20]) [µM] | further results
O=C(Nc1ccccc1)Oc1ccc(Cl)cc1C(=O)Nc1ccc(Br)cc1 | 0.98 (≈ 0.437 µg/mL) | 125 (≈ 55.7 µg/mL) | > 500 | > 500 | ≤ 0.49 | ≤ 0.49 | > 500 | 250 (≈ 111 µg/mL) | 500 (≈ 223 µg/mL) | > 500 | > 500 | > 500 | > 500 | 125 (≈ 55.7 µg/mL) | 125 (≈ 55.7 µg/mL) | > 500 | 3.9 (≈ 1.74 µg/mL) | > 500 | 125 (≈ 55.7 µg/mL) | > 500 | MIC (Staphylococcus aureus [21]): 0.98 µM (≈ 0.437 µg/mL); MIC (Klebsiella pneumoniae [22]): > 500 µM; MIC (Pichia kudriavzevii [23]): 250 µM (≈ 111 µg/mL); MIC (Staphylococcus aureus [24]): 0.98 µM (≈ 0.437 µg/mL); MIC [25]: 3.9 µM (≈ 1.74 µg/mL); MIC (Staphylococcus aureus [26]): ≤ 0.49 µM; MIC (Enterococcus sp. [27]): 500 µM (≈ 223 µg/mL); MIC (Escherichia coli [28]): > 500 µM
O=C(NC1CCCCC1)Oc1ccc(Cl)cc1C(=O)Nc1ccc(F)cc1 | 7.81 (≈ 3.05 µg/mL) | > 125 | > 125 | > 125 | 31.2 (≈ 12.2 µg/mL) | 7.81 (≈ 3.05 µg/mL) | 62.5 (≈ 24.4 µg/mL) | > 125 | > 125 | > 125 | > 125 | > 125 | > 125 | 62.5 (≈ 24.4 µg/mL) | 125 (≈ 48.9 µg/mL) | > 125 | 1.95 (≈ 0.762 µg/mL) | > 125 | > 125 | 125 (≈ 48.9 µg/mL) | MIC (Staphylococcus aureus [21]): 15.6 µM (≈ 6.1 µg/mL); MIC (Klebsiella pneumoniae [22]): 62.5 µM (≈ 24.4 µg/mL); MIC (Pichia kudriavzevii [23]): > 125 µM; MIC (Staphylococcus aureus [24]): 31.2 µM (≈ 12.2 µg/mL); MIC [25]: 1.95 µM (≈ 0.762 µg/mL); MIC (Staphylococcus aureus [26]): 15.6 µM (≈ 6.1 µg/mL); MIC (Enterococcus sp. [27]): > 125 µM; MIC (Escherichia coli [28]): > 125 µM
O=C(NCc1ccccc1)Oc1ccc(Cl)cc1C(=O)Nc1ccc(Cl)cc1 | 3.9 (≈ 1.62 µg/mL) | 15.6 (≈ 6.49 µg/mL) | > 125 | 125 (≈ 51.9 µg/mL) | 7.81 (≈ 3.24 µg/mL) | 3.9 (≈ 1.62 µg/mL) | 125 (≈ 51.9 µg/mL) | 62.5 (≈ 26 µg/mL) | > 125 | > 125 | > 125 | > 125 | > 125 | 15.6 (≈ 6.49 µg/mL) | > 125 | > 125 | 1.95 (≈ 0.81 µg/mL) | 125 (≈ 51.9 µg/mL) | > 125 | > 125 | MIC (Staphylococcus aureus [21]): 15.6 µM (≈ 6.49 µg/mL); MIC (Klebsiella pneumoniae [22]): 62.5 µM (≈ 26 µg/mL); MIC (Pichia kudriavzevii [23]): 62.5 µM (≈ 26 µg/mL); MIC (Staphylococcus aureus [24]): 15.6 µM (≈ 6.49 µg/mL); MIC [25]: 1.95 µM (≈ 0.81 µg/mL); MIC (Staphylococcus aureus [26]): 3.9 µM (≈ 1.62 µg/mL); MIC (Enterococcus sp. [27]): > 125 µM; MIC (Escherichia coli [28]): > 125 µM
O=C(NC1CCCCC1)Oc1ccc(Cl)cc1C(=O)Nc1ccc(Br)cc1 | 0.98 (≈ 0.443 µg/mL) | 62.5 (≈ 28.2 µg/mL) | > 125 | > 500 | ≤ 0.49 | ≤ 0.49 | > 500 | > 125 | 500 (≈ 226 µg/mL) | > 125 | > 125 | > 500 | > 125 | 62.5 (≈ 28.2 µg/mL) | > 125 | > 125 | 1.95 (≈ 0.881 µg/mL) | > 500 | > 125 | > 125 | MIC (Staphylococcus aureus [21]): 0.98 µM (≈ 0.443 µg/mL); MIC (Klebsiella pneumoniae [22]): > 500 µM; MIC (Pichia kudriavzevii [23]): > 125 µM; MIC (Staphylococcus aureus [24]): 1.95 µM (≈ 0.881 µg/mL); MIC [25]: 1.95 µM (≈ 0.881 µg/mL); MIC (Staphylococcus aureus [26]): ≤ 0.49 µM; MIC (Enterococcus sp. [27]): 500 µM (≈ 226 µg/mL); MIC (Escherichia coli [28]): > 500 µM
O=C(NCc1ccccc1)Oc1ccc(Cl)cc1C(=O)Nc1ccc(Br)cc1 | 0.98 (≈ 0.451 µg/mL) | 15.6 (≈ 7.18 µg/mL) | 125 (≈ 57.5 µg/mL) | > 500 | ≤ 0.49 | ≤ 0.49 | > 500 | 62.5 (≈ 28.7 µg/mL) | > 500 | 7.81 (≈ 3.59 µg/mL) | 62.5 (≈ 28.7 µg/mL) | > 500 | 125 (≈ 57.5 µg/mL) | 15.6 (≈ 7.18 µg/mL) | 31.2 (≈ 14.4 µg/mL) | 62.5 (≈ 28.7 µg/mL) | 3.9 (≈ 1.79 µg/mL) | > 500 | 31.2 (≈ 14.4 µg/mL) | 7.81 (≈ 3.59 µg/mL) | MIC (Staphylococcus aureus [21]): 0.98 µM (≈ 0.451 µg/mL); MIC (Klebsiella pneumoniae [22]): > 500 µM; MIC (Pichia kudriavzevii [23]): 62.5 µM (≈ 28.7 µg/mL); MIC (Staphylococcus aureus [24]): 1.95 µM (≈ 0.896 µg/mL); MIC [25]: 3.9 µM (≈ 1.79 µg/mL); MIC (Staphylococcus aureus [26]): ≤ 0.49 µM; MIC (Enterococcus sp. [27]): > 500 µM; MIC (Escherichia coli [28]): > 500 µM
